Screening results from PubChem BioAssay.
NF-kB expr up: raises NF-kB expression in human neuronal cells. NF-kB reporter expression; active compounds read high. fold change at 12.5 µM. 190,000 tested, 1.6% active; in the data active = fold change above about 3.3
STAT1 inh: STAT1 signaling inhibition. AID 920. inhibition, % at 5.5 µM. 200,000 tested, 0.35% active. NIH 3T3 STAT1-luciferase reporter, IFN-gamma, luminescence;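 active = inhibition above a set limit, the mean inhibition across all tested compounds plus 3 SD, cut at about 34% in these data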
STAT3 blocker: inhibitors of IL-6 induced STAT3 signaling | U3A cells, IL-6 STAT3-luciferase reporter, luminescence; host cell line lacks STAT1 | inhibition, % at 5.5 µM | 190,000 tested, 0.89% active | AID 862;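 active = inhibition above the mean inhibition across all screened compounds plus 3 SD, cut at about 44% in these data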
STAT3 activator: increases IL-6 driven STAT3 reporter signal | U3A cells, IL-6 STAT3-luciferase reporter, luminescence; 100% = signal with IL-6 EC80 alone | activation (% of control), % at 5.6 µM | 190,000 tested, 0.91% active;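 active = activation above the screen-wide mean of compound activation plus 3 SD, cut at about 130% in these data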
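Material: STAT3-luciferase reporter U3A cells; Probe or stimulus: IL-6 (33 ng/mL); Incubation: compound pre-incubation 1 h before IL-6, then 6 h stimulation at 37 °C; Technique: luminescence from STAT3-driven luciferase reporter; Evaluation: % activation versus median of IL-6-stimulated wells; Controls: IL-6-only high control.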
APP 5'UTR act: APP 5'UTR luciferase reporter activation. SH-SY5Y APP 5'UTR luciferase reporter, luminescence; zero percent = DMSO vehicle wells. 190,000 tested, 1% active. activation, % at 2 µM;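 active = activation above a set limit, based on mean plus 3 SD of controls, cut at about 140% in these data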
STAT1 act: STAT1 signaling activation. NIH 3T3 STAT1-luciferase reporter, IFN-gamma, luminescence; 100% = IFN-gamma alone, no compound. activation (% of control), % at 5.5 µM. 200,000 tested, 2.6% active. AID 932;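 active = activation above the screen-wide mean activation plus 3 SD, cut at about 130% in these data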
Hits are given with their value. Compounds with a hit are over-represented: about 4.9% of the library has one in this group of screens.

For Nc1c2c(nc3sc4c(c13)CCCC4)CCCCC2 the results were NF-kB expr up 3.8, STAT1 inh inactive, STAT3 blocker inactive, STAT3 activator inactive, APP 5'UTR act inactive and STAT1 act inactive.
For CN1CCN(c2ncnc3ccc(Br)cc23)CC1 the results were NF-kB expr up inactive, STAT1 inh inactive, STAT3 blocker inactive, STAT3 activator inactive, APP 5'UTR act inactive and STAT1 act inactive.
COc1ccc(P2(=O)Nc3ccccc3N2)cc1 was read as NF-kB expr up inactive, STAT1 inh inactive, STAT3 blocker inactive, STAT3 activator inactive, APP 5'UTR act 171.4 and STAT1 act inactive.
Screening O=c1[nH]c(O)c(N=Nc2cc([N+](=O)[O-])ccc2O)c(=O)[nH]1 returned NF-kB expr up inactive, STAT1 inh inactive, STAT3 blocker inactive, STAT3 activator inactive, APP 5'UTR act inactive and STAT1 act inactive.
`CCCC(C)C1(CC)C(=O)NC(=O)N=C1N` (centres undefined) gave NF-kB expr up inactive, STAT1 inh inactive, STAT3 blocker inactive, STAT3 activator inactive, APP 5'UTR act inactive and STAT1 act inactive.
For C[C@]12CCC(=O)C(O)=C1CC[C@@H]1[C@@H]2CC[C@]2(C)C(=O)CC[C@@H]12 the results were NF-kB expr up inactive, STAT1 inh inactive, STAT3 blocker inactive, STAT3 activator inactive, APP 5'UTR act inactive and STAT1 act inactive.
Screening O=C(COc1ccc2ccccc2c1)N1CCN(Cc2c[nH]c3ccccc23)CC1 returned NF-kB expr up inactive, STAT1 inh inactive, STAT3 blocker inactive, STAT3 activator inactive, APP 5'UTR act inactive and STAT1 act inactive.
C[N+]12CCC(CC1)C(C(O)(c1ccccc1)c1cccs1)C2 (centres undefined) was read as NF-kB expr up 4.14, STAT1 inh inactive, STAT3 blocker inactive, STAT3 activator inactive, APP 5'UTR act inactive and STAT1 act inactive.
`CNC(=O)Oc1ccc(-c2cn3cc(C)ccc3n2)cc1` gave NF-kB expr up 4.98, STAT1 inh 81.9, STAT3 blocker 106.1, STAT3 activator inactive, APP 5'UTR act inactive and STAT1 act inactive.
`O=C(c1cc2ccccn2n1)N1CCC2(CC1)OCCO2` gave NF-kB expr up inactive, STAT1 inh inactive, STAT3 blocker inactive, STAT3 activator inactive, APP 5'UTR act inactive and STAT1 act inactive.
For N=Cc1c(O)n(-c2ccc(C34CC5CC(CC(C5)C3)C4)cc2)c(=O)[nH]c1=O the results were NF-kB expr up inactive, STAT1 inh inactive, STAT3 blocker inactive, STAT3 activator inactive, APP 5'UTR act inactive and STAT1 act inactive.
CCn1c(=O)cc(SCC(=O)N2CCC3(CC2)OCCO3)c2ccccc21 was read as NF-kB expr up inactive, STAT1 inh inactive, STAT3 blocker inactive, STAT3 activator inactive, APP 5'UTR act inactive and STAT1 act inactive.
Screening Cc1ccc2nc(N3CCN(C)CC3)[nH]c2c1 returned NF-kB expr up inactive, STAT1 inh inactive, STAT3 blocker inactive, STAT3 activator inactive, APP 5'UTR act inactive and STAT1 act 133.3.
`Nc1ccccc1C(=O)OCc1ccc([N+](=O)[O-])cc1` gave NF-kB expr up inactive, STAT1 inh inactive, STAT3 blocker inactive, STAT3 activator inactive, APP 5'UTR act inactive and STAT1 act 136.3.
`C[C@H]1CCC/C=C/C2C[C@H](O)CC2[C@H](O)/C=C/C(=O)O1` (some centres undefined) gave NF-kB expr up inactive, STAT1 inh 45.7, STAT3 blocker 93.3, STAT3 activator inactive, APP 5'UTR act inactive and STAT1 act inactive.
For Clc1ccccc1Nc1ncnc(-n2cccc2)n1 the results were NF-kB expr up inactive, STAT1 inh inactive, STAT3 blocker inactive, STAT3 activator inactive, APP 5'UTR act inactive and STAT1 act 135.5.
O=C(c1cc(-c2ccccc2)on1)N1CCC2(CC1)OCCO2 was read as NF-kB expr up 5.25, STAT1 inh inactive, STAT3 blocker inactive, STAT3 activator inactive, APP 5'UTR act inactive and STAT1 act 137.2.
For CC1CCC/C=C/C2CC(O)CC2C(O)/C=C/C(=O)O1 (centres undefined) the results were NF-kB expr up inactive, STAT1 inh 52.9, STAT3 blocker 89.0, STAT3 activator inactive, APP 5'UTR act inactive and STAT1 act inactive.
Screening O=C(COc1ccc(Br)cc1)N1CCN(Cc2c[nH]c3ccccc23)CC1 returned NF-kB expr up inactive, STAT1 inh inactive, STAT3 blocker inactive, STAT3 activator 134.7, APP 5'UTR act inactive and STAT1 act inactive.
Screening C[C@H]1CCC[C@H](O)CCCCCc2cc(O)cc(O)c2C(=O)O1 returned NF-kB expr up inactive, STAT1 inh inactive, STAT3 blocker inactive, STAT3 activator inactive, APP 5'UTR act inactive and STAT1 act inactive.
`O=C1NC(=O)N(c2ccc(Cl)cc2)C(=O)/C1=C\c1ccc(Sc2nc3ccccc3[nH]2)o1` gave NF-kB expr up inactive, STAT1 inh inactive, STAT3 blocker inactive, STAT3 activator inactive, APP 5'UTR act inactive and STAT1 act inactive.
`COc1ccc2nc(NC3=NCCN3)sc2c1` gave NF-kB expr up inactive, STAT1 inh inactive, STAT3 blocker inactive, STAT3 activator inactive, APP 5'UTR act inactive and STAT1 act 139.8.
For Nc1c2c(nc3sc4c(c13)CCCC4)CCCC2 the results were NF-kB expr up inactive, STAT1 inh inactive, STAT3 blocker inactive, STAT3 activator inactive, APP 5'UTR act inactive and STAT1 act inactive.
Screening COc1ccc(NP(=O)(Nc2ccc(OC)cc2)Oc2ccccc2)cc1 returned NF-kB expr up inactive, STAT1 inh inactive, STAT3 blocker inactive, STAT3 activator inactive, APP 5'UTR act inactive and STAT1 act inactive.
Cc1nc2c(=O)n(C)c(=O)nc-2n(C)n1 was read as NF-kB expr up inactive, STAT1 inh 91.9, STAT3 blocker 106.7, STAT3 activator inactive, APP 5'UTR act inactive and STAT1 act inactive.
Cc1cc(C=C2C(=O)NC(=S)NC2=O)c(C)n1C1CCCC1 was read as NF-kB expr up inactive, STAT1 inh inactive, STAT3 blocker inactive, STAT3 activator inactive, APP 5'UTR act inactive and STAT1 act 135.6.
O=C(c1ccc(N2CC3CC(C2)c2cccc(=O)n2C3)c([N+](=O)[O-])c1)N1CCCC1 (centres undefined) was read as NF-kB expr up inactive, STAT1 inh inactive, STAT3 blocker inactive, STAT3 activator inactive, APP 5'UTR act inactive and STAT1 act inactive.
`Cc1ccccc1NP(=O)(Oc1ccccc1F)Oc1ccccc1F` gave NF-kB expr up inactive, STAT1 inh inactive, STAT3 blocker inactive, STAT3 activator inactive, APP 5'UTR act inactive and STAT1 act inactive.
`CCn1cc(CN2CCCC(C(=O)c3sccc3C)C2)cn1` (centres undefined) gave NF-kB expr up inactive, STAT1 inh inactive, STAT3 blocker inactive, STAT3 activator inactive, APP 5'UTR act inactive and STAT1 act inactive.
`O=C(Nc1ccccc1)c1cccn(Cc2ccccc2)c1=O` gave NF-kB expr up inactive, STAT1 inh inactive, STAT3 blocker inactive, STAT3 activator inactive, APP 5'UTR act inactive and STAT1 act 131.7.
